The nature of data set [1]: Metabolic stability in dog hepatocytes assessed as conversion to acyl glucuronide form after 2 hrs. The data set is classed as ADME, cell-based, Canis lupus familiaris, Hepatocyte.
Data set [2] is described as follows: Metabolic stability in marmosets alamethicin-activated microsomes assessed as conversion to acyl glucuronide form after 1 hr. The conditions noted are these: callitrichinae sp. The data set is classed as ADME, Microsome.
For data set [3], the system named is Rattus norvegicus. The experiment in a line: Reduction of plasma triacylglycerol excursion in 14 hrs fasted Han-Wistar rat at 0.3 mg/kg, po treated 2 hrs before bolus corn oil administration measured 1.5 hrs post corn oil challenge by oral lipid tolerance test relative to control. The data set is classed as functional. Also on record: scale not given: the % may be the effect or the level left. In a few lines: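 Male Han-Wistar rats (~230 g) on chow diet were fasted 14 h and given compound by oral gavage, suspended in HPMC/Tween. A corn oil bolus (5 mL/kg) followed 2 h later. After 1.5 h, blood was drawn from the abdominal vena cava and plasma TAG measured colorimetrically (GPO-PAP). Result is % reduction versus vehicle-treated controls; n = 6.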

For data set [4], the system named is Rattus norvegicus. The experiment in a line: Reduction of adipose triacylglycerol synthesis in 14 hrs fasted Han-Wistar rat assessed as decrease in ratio of [3H]palmitic acid incorporation in to TAG and DAG at 8 mg/kg, po after 1.5 hrs relative to control. The format is functional. Also on record: scale not given: the % may be the effect or the level left. In a few lines:
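Male Han-Wistar rats (~300 g) on chow diet were given compound by oral gavage, suspended in HPMC/Tween. At 1.5 h they were anaesthetised with inactin and a bolus of [3H]-palmitic acid was given via a jugular cannula. Epididymal fat was taken 20 min later, homogenised in duplicate with [14C]-oleic acid internal standard, and lipids separated by HPLC. Result is % reduction of the TAG/DAG label ratio versus vehicle; n = 10.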

Each structure is given as a SMILES string.

Regarding `CC1(C)Oc2ncnc(N)c2N=C1c1ccc(C23CCC(CC(=O)O)(CC2)CC3)cc1`, the Stability in data set [1] came to 38%; in data set [2], 15%. Besides, the Activity was 57% in data set [3] and 54% in data set [4].

For the origin of these results see ChEMBL document CHEMBL1152806, “Discovery of a potent, selective, and orally efficacious pyrimidinooxazinyl bicyclooctaneacetic acid diacylglycerol acyltransferase-1 inhibitor” (J Med Chem, 2009).
